Measured values gathered from unrelated publications.
Each line is one published result; the experiments were not run side by side.
Target: Cytochrome P450 1A2 (CYP1A2, Homo sapiens, UniProt P05177)
Read-out: enzyme activity
Action: inhibitor

| Compound | assay | test system | conditions | measurement | value |
| --- | --- | --- | --- | --- | --- |
| C=CC(=O)Nc1cc(Nc2nccc(Nc3cc(Cl)c(F)cc3C(C)(C)O)n2)c(OC)cc1N1CC[C@@H](N(C)C)C1 |  | human, liver microsomes |  | IC50 | > 30000 nM |
| C[C@H]1CN(c2n[nH]c3nc(N[C@H]4CC[C@H](NS(=O)(=O)CCC(F)(F)F)CC4)ncc23)CCO1 |  |  |  | IC50 | > 100000 nM |
| Cc1ccc2nc(-c3ccccc3)c(CNc3ccc(F)cc3)n2c1 |  |  |  | IC50 | 1800 nM |
| COc1ccc2[nH]c([S+]([O-])Cc3ncc(C)c(OC)c3C)nc2c1 (stereo not drawn) | fluorescence |  |  | IC50 | 112000 nM |
| CCn1c(C(=O)N(C2CC2)C2CC2)cc2c3c(ncn3C)c(Nc3cc(C)n(C)n3)nc21 |  | human, liver microsomes |  | Ki | 600 nM |
| COc1ccc2c(Cc3ccccc3F)c3n(c(=O)c2c1OC)CCc1cc2c(cc1-3)OCO2 |  |  |  | IC50 | > 10000 nM |
| C#Cc1ccc2c(=O)cc(-c3ccccc3)oc2c1 |  |  | 6 min, pH 7.6 | Ki | 520 nM |
| CC(CN1c2ccccc2Sc2ccccc21)N(C)C (stereo not drawn) | fluorescence |  |  | IC50 | 1000 nM |
| CCc1cc(/C(C)=N/OCc2ccc(C3CCCCC3)c(C(F)(F)F)c2)ccc1CN1CC(C(=O)O)C1 |  | human, liver microsomes | 20 min | IC50 | > 1100 nM |
| C#Cc1cccc2oc(-c3ccccc3)cc(=O)c12 |  |  | 6 min, pH 7.6 | Ki | 810 nM |
| Cc1cc(C)c2c(c1)[C@@H](N(Cc1cc(C(F)(F)F)cc(C(F)(F)F)c1)c1nnn(C)n1)CCCN2C[C@H]1CC[C@H](C(=O)O)CC1 |  | human, liver microsomes | pH 7.4 | Ki | 7100 nM |
| Cc1cc2c(F)c(Oc3ncnn4cc(OC[C@@H](C)O)c(C)c34)ccc2[nH]1 | fluorescence |  | 15 min | IC50 | 44500 nM |
